Data on 25 molecules can be found in ChEMBL document CHEMBL1134760, “Evaluation of amino acid-based linkers in potent macrocyclic inhibitors of farnesyl-protein transferase” (Bioorg Med Chem Lett, 2001).

Bounds are passed on as bounds.

Data set [1] in a line: Clearance by iv administration in dogs at a dose of 1 mg/kg. The settings on record: dog, in vivo.
The conditions of data set [2]: rat.
The target in data set [3] is Protein farnesyltransferase (Rattus norvegicus, UniProt Q02293+Q04631). In words: In vitro ability to displace radiolabeled FTI from farnesyltransferase in cultured Ha-ras transformed RAT1 cells. The format is cell-based. In outline:
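Competitive binding in v-Ha-ras transformed RAT1 cells seeded at 200,000 cells/well and cultured 16 h. [125I]-labelled FTI radiotracer diluted to 1 nM in culture medium with test FTI is added to the monolayers. Incubation 4 h at 37 °C, PBS rinse, trypsinization, gamma counting. Nonspecific binding is taken with 1000-fold excess unlabeled FTI.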

Data set [4] concerns the target Geranylgeranyl transferase type I (Homo sapiens, UniProt P49354+P53609). In words: In vitro inhibitory activity to reduce the human geranylgeranyl transferase type I (GGPTase-1)-catalyzed incorporation of 3H GGPP (100 nM) into K-Ras-derived peptide. In kind it is functional.
For data set [5], the target named is Protein farnesyltransferase (Homo sapiens, UniProt P49354+P49356). The data set is described as follows: In vitro inhibitory activity to reduce the human farnesyltransferase catalyzed incorporation of [3H]FPP into recombinant Ras-CVIM. The format is functional. In outline:
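Human FPTase, [3H]FPP incorporated into recombinant Ras-CVIM. Enzyme at 1 nM, or 10 pM for some compounds.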

The clearance is the volume of plasma or blood freed of the substance per unit of time. High values mean a high capacity for elimination, low ones a low capacity for elimination. As a reminder, the half-life is the time needed for the level to fall by half in the phase considered. A low value points to rapid decline. In turn, `N#Cc1ccc2cc1Oc1ccc3cccc(c3c1)N1CCN(CC1=O)Cc1cncn1C2` gave a clearance in data set [1] of 5.1 mL/min/kg. The half-life in data set [2] was 1 h.
For orientation: IC50 means the concentration needed to halve the response being measured. `N#Cc1ccc2cc1Oc1ccc3cccc(c3c1)NC(=O)CNC(=O)Cc1cncn1C2`: the IC50 in data set [3] was determined as 67 nM; in data set [4] it was 150 nM; in data set [5], 3.8 nM.
With `C[C@@H]1C(=O)N(C)c2cccc3ccc(cc23)Oc2cc(ccc2C#N)Cn2cncc2CN1C`, the half-inhibitory concentration (IC50) in data set [3] turned out to be 15 nM; in data set [4], 6760 nM.
Regarding `N#Cc1ccc2cc1Oc1ccc3cccc(c3c1)NC(=O)[C@@H](Cc1ccccc1)NCc1cncn1C2`, the results for the 50% inhibitory concentration (IC50) in data set [3], in data set [4] and in data set [5] were 17 nM, 66 nM and 0.47 nM, respectively.
On the same counts, the results for `CN1C(=O)CNCc2cncn2Cc2ccc(C#N)c(c2)Oc2ccc3cccc1c3c2` are 55 nM, 6720 nM and 15 nM.
Consider `C[C@@H]1C(=O)Nc2cccc3ccc(cc23)Oc2cc(ccc2C#N)Cn2cncc2CN1C`, for which the figures for the IC50 in data set [3], in data set [4] and in data set [5] were above 100 nM, 1220 nM and 7 nM, respectively.
As for `CC[C@H]1NCc2cncn2Cc2ccc(C#N)c(c2)Oc2ccc3cccc(c3c2)NC1=O`, the half-inhibitory concentration (IC50) in data set [3] stood at 410 nM; in data set [4], 469 nM; in data set [5], 1.2 nM.
With `C[C@H]1NC(=O)Cc2cncn2Cc2ccc(C#N)c(c2)Oc2ccc3cccc(c3c2)NC1=O`, the figures for the IC50 in data set [3], in data set [4] and in data set [5] were 258 nM, 50 nM and 3.3 nM, respectively.
With `N#Cc1ccc2cc1Oc1ccc3cccc(c3c1)NC(=O)[C@@H](Cc1cccnc1)NCc1cncn1C2`, the IC50 in data set [3] is 1310 nM; in data set [4], 147 nM; in data set [5], 1.8 nM.
For `CN1CC(=O)N(C)c2cccc3ccc(cc23)Oc2cc(ccc2C#N)Cn2cncc2C1`, in that order: 13 nM, 12800 nM and 8.4 nM.
For `CN1CC(=O)Nc2cccc3ccc(cc23)Oc2cc(ccc2C#N)Cn2cncc2C1`, the results for the half-maximal inhibitory concentration (IC50) in data set [3], in data set [4] and in data set [5] were 196 nM, 2070 nM and 5.7 nM, respectively.
Turning to `CN1C(=O)CNC(=O)Cc2cncn2Cc2ccc(C#N)c(c2)Oc2ccc3cccc1c3c2`, the IC50 in data set [3] was found to be 65 nM; in data set [4], 1090 nM; in data set [5] it was 6.6 nM.
In the case of `N#Cc1ccc2cc1Oc1ccc3cccc(c3c1)NC(=O)[C@@H](Cc1cccs1)NCc1cncn1C2`, the IC50 is 43 nM in data set [3], 72 nM in data set [4] and 2.1 nM in data set [5].
In the case of `C[C@@H]1C(=O)Nc2cccc3ccc(cc23)Oc2cc(ccc2C#N)Cn2cncc2CN1Cc1ccccc1`, the concentration for half-maximal inhibition (IC50) in data set [3] was 240 nM; in data set [4], above 20000 nM; in data set [5], 18 nM.
For `N#Cc1ccc2cc1Oc1ccc3cccc(c3c1)C(=O)NCCCNCc1cncn1C2`, in that order: 99 nM, 890 nM and 2.3 nM.
Regarding `C[C@H]1NCc2cncn2Cc2ccc(C#N)c(c2)Oc2ccc3cccc(c3c2)NC1=O`, the IC50 in data set [3] came out at 23 nM; in data set [4], 313 nM; in data set [5] it was 1.3 nM.
Regarding `N#Cc1ccc2cc1Oc1ccc3cccc(c3c1)C(=O)NCCNCc1cncn1C2`, the IC50 in data set [3] amounted to 7.1 nM; in data set [4] it was 77 nM; in data set [5], 4.5 nM.
Turning to `C[C@@H]1NCc2cncn2Cc2ccc(C#N)c(c2)Oc2ccc3cccc(c3c2)NC1=O`, the results for the concentration for half-maximal inhibition (IC50) in data set [3], in data set [4] and in data set [5] were 248 nM, 4820 nM and 11 nM, respectively.
For the molecule `C[C@H]1NCc2cncn2Cc2ccc(C#N)c(c2)Oc2ccc3cccc(c3c2)N(C)C1=O`, the IC50 in data set [3] was found to be 17 nM; in data set [4], 3160 nM; in data set [5] it was 16 nM.
For `N#Cc1ccc2cc1Oc1ccc3cccc(c3c1)NC(=O)[C@@H](Cc1ccccc1)N(Cc1ccccc1)Cc1cncn1C2`, in that order: 574 nM, above 20000 nM and 50 nM.
In the case of `N#Cc1ccc2cc1Oc1ccc3cccc(c3c1)NC(=O)CNCc1cncn1C2`, the IC50 in data set [3] is 37 nM; in data set [4], 675 nM; in data set [5], 4.3 nM.
For `N#Cc1ccc2cc1Oc1ccc3cccc(c3c1)C(=O)NCCNC(=O)Cc1cncn1C2`, the IC50 in data set [3] was found to be 409 nM; in data set [4], 250 nM; in data set [5], 2.5 nM.
For `N#Cc1ccc2cc1Oc1ccc3cccc(c3c1)NC(=O)CN(Cc1ccccc1)Cc1cncn1C2`, the IC50 in data set [3] is 29.6 nM; in data set [4], above 20000 nM; in data set [5] it was 2.6 nM.
On the same counts, the results for `CN1Cc2cncn2Cc2ccc(C#N)c(c2)Oc2ccc3cccc(c3c2)NC(=O)[C@H]1Cc1ccccc1` are 184 nM, 350 nM and 2.7 nM.
Regarding `N#Cc1ccc2cc1Oc1ccc3cccc(c3c1)NC(=O)[C@@H](Cc1ccccc1)NC(=O)Cc1cncn1C2`, the IC50 in data set [3] amounted to 310 nM; in data set [4], 29 nM; in data set [5], 3.5 nM.
